# The list shows a part of the results. A number with no mark means an inactive call.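 How the source made its calls: active means inhibition above 50%; inactive means the rest.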
# Target: Broad substrate specificity ATP-binding cassette transporter ABCG2 (Homo sapiens) (UniProt Q9UNQ0)
# Experiment: ABCG2 efflux pump inhibitors, confirmation, single point, IgMXP3 cells, ABCB1 counter-screen paired (AID 1453);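 further: 0% = DMSO wells and 100% = nicardipine pump inhibitor wells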
# Conditions: JC-1 efflux, flow cytometry, at 6.6 µM, stronger effect = higher value
# Procedure, shortened: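 Material – drug-resistant IgMXP3 cells expressing human ABCG2 · Reagent – JC-1 substrate · Dosing – single test compound dose, 6.6 µM final · Incubation – 10 min exposure at 25 °C · Signal – high-throughput flow cytometry, JC-1 green median fluorescence, 530 ± 20 nm · Read-out – percent pump inhibition versus DMSO and nicardipine · Controls – nicardipine high, DMSO low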
# Broad substrate specificity ATP-binding cassette transporter ABCG2 (Homo sapiens), sequence (Q9UNQ0 whole entry, looked up): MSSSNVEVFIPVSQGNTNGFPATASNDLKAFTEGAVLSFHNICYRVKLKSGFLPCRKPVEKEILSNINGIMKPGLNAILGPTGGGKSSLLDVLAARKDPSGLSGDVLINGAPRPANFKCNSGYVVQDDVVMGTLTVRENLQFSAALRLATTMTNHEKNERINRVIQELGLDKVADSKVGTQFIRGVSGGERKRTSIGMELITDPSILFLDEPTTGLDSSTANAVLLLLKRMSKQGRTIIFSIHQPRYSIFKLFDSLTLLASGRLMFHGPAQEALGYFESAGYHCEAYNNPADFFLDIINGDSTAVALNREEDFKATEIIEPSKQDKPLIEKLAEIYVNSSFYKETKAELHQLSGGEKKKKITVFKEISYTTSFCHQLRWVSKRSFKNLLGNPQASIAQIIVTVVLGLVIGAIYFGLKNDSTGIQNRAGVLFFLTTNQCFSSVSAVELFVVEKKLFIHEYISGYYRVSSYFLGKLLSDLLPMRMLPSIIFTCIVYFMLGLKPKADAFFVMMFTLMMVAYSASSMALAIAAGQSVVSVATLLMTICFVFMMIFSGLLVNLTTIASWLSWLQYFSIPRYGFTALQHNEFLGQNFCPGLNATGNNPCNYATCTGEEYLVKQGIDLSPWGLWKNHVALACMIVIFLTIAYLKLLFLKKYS
structure (smiles),measurement,value
COC(=O)COc1cc(C)cc2oc(=O)c3c(c12)CCCC3,inhibition,22.6%

# Reference: PubChem BioAssay AID1453 (NMMLSC, 2008)
